For assay [1], the system named is metallo-β-lactamase VIM-4 (Pseudomonas aeruginosa). Description: Inhibition of VIM-4 (unknown origin) expressed in Escherichia coli BL21(DE3) assessed as substrate hydrolysis at 100 uM by UV-Vis spectrophotometric analysis relative to control.
Assay [2] deals with metallo-β-lactamase IMP-1 (Pseudomonas aeruginosa). The assay is described as follows: Inhibition of IMP1 (unknown origin) expressed in Escherichia coli BL21(DE3) assessed as substrate hydrolysis at 100 uM by UV-Vis spectrophotometric analysis relative to control.
In assay [3] the test system is metallo-β-lactamase VIM-2 (Pseudomonas aeruginosa). The assay is described as follows: Inhibition of VIM-2 (unknown origin) expressed in Escherichia coli BL21(DE3) assessed as substrate hydrolysis at 100 uM by UV-Vis spectrophotometric analysis relative to control.
Assay [4] relates to metallo-β-lactamase L1 (Stenotrophomonas maltophilia). The assay is described as follows: Inhibition of L1 (unknown origin) expressed in Escherichia coli BL21(DE3) assessed as substrate hydrolysis at 100 uM by UV-Vis spectrophotometric analysis relative to control.
Assay [5] deals with Metallo-beta-lactamase type 2 (Bacteria) (UniProt C7C422). Description: Inhibition of NDM1 (unknown origin) expressed in Escherichia coli BL21(DE3) assessed as substrate hydrolysis at 100 uM by UV-Vis spectrophotometric analysis relative to control. Summed up:
(§1)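 Single-point screen at 100 or 200 µM inhibitor against purified MBL (1–70 nM) with 150 µM imipenem or meropenem reporter substrate, 50 mM HEPES pH 7.5, 30 °C. Initial hydrolysis rate read by absorbance at 300 nm and compared with the uninhibited reaction. Triplicate.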

The target of assay [6] is Beta-lactamase VIM-1 (Bacteria) (UniProt Q8GDC1). Description: Inhibition of VIM-1 (unknown origin) expressed in Escherichia coli BL21(DE3) assessed as substrate hydrolysis at 100 uM by UV-Vis spectrophotometric analysis relative to control. In short, it runs like this: as §1
In assay [7] the test system is metallo-β-lactamase IMP-1 (Pseudomonas aeruginosa). Description: Inhibition of IMP1 (unknown origin) expressed in Escherichia coli BL21(DE3) assessed as substrate hydrolysis at 200 uM by UV-Vis spectrophotometric analysis relative to control.
The test system of assay [8] is metallo-β-lactamase VIM-2 (Pseudomonas aeruginosa). The assay is described as follows: Inhibition of VIM-2 (unknown origin) expressed in Escherichia coli BL21(DE3) assessed as substrate hydrolysis at 200 uM by UV-Vis spectrophotometric analysis relative to control.
Assay [9] has as its system metallo-β-lactamase VIM-4 (Pseudomonas aeruginosa). The assay is described as follows: Inhibition of VIM-4 (unknown origin) expressed in Escherichia coli BL21(DE3) assessed as substrate hydrolysis at 200 uM by UV-Vis spectrophotometric analysis relative to control.
The target of assay [10] is Metallo-beta-lactamase type 2 (Bacteria) (UniProt C7C422). The assay is described as follows: Inhibition of NDM1 (unknown origin) expressed in Escherichia coli BL21(DE3) assessed as substrate hydrolysis at 200 uM by UV-Vis spectrophotometric analysis relative to control. In short, it runs like this: as §1
Metallo-beta-lactamase type 2 (Bacteria), sequence (C7C422 whole entry): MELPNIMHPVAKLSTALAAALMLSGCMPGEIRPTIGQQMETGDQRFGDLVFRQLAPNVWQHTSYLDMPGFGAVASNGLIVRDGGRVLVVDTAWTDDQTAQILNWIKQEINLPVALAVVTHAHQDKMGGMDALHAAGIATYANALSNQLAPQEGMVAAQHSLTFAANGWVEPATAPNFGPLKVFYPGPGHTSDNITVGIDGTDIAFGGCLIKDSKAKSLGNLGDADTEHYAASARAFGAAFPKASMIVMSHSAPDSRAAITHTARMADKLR
The nature of assay [11]: Binding affinity to VIM-2 (unknown origin) expressed in Escherichia coli BL21(DE3) assessed as inhibition constant by measuring rate of substrate hydrolysis by UV-Vis spectrophotometric analysis. Summed up:
(§2)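 Purified MBL (1–70 nM) with 150 µM imipenem or meropenem as reporter substrate, 50 mM HEPES pH 7.5, 30 °C. Hydrolysis followed by absorbance at 300 nm without and with inhibitor (0.5 µM–1 mM). Ki from the slope of v0/vi vs [I] under a competitive model, or from Dixon plots varying inhibitor and substrate. […] Triplicate, mean ± SD.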

The nature of assay [12]: Binding affinity to IMP1 (unknown origin) expressed in Escherichia coli BL21(DE3) assessed as inhibition constant by measuring rate of substrate hydrolysis by UV-Vis spectrophotometric analysis. As to conditions: read-out: Ki. In short, it runs like this:
as §2

The target of assay [13] is Metallo-beta-lactamase type 2 (Bacteria, UniProt C7C422). Description: Binding affinity to NDM1 (unknown origin) expressed in Escherichia coli BL21(DE3) assessed as inhibition constant by measuring rate of substrate hydrolysis by UV-Vis spectrophotometric analysis. Summed up:
as §2

For the next assay, the target named is Beta-lactamase VIM-1 (Bacteria, UniProt Q8GDC1). The assay is described as follows: Binding affinity to VIM-1 (unknown origin) expressed in Escherichia coli BL21(DE3) assessed as inhibition constant by measuring rate of substrate hydrolysis by UV-Vis spectrophotometric analysis. Summed up: as §2
Assay [14] in a line: Binding affinity to VIM-4 (unknown origin) expressed in Escherichia coli BL21(DE3) assessed as inhibition constant by measuring rate of substrate hydrolysis by UV-Vis spectrophotometric analysis. Summed up: as §2
Assay [15] has as its system Klebsiella pneumoniae. Description: Antimicrobial synergistic activity against blaVIM-1-producing multidrug-resistant Klebsiella pneumoniae 7023 clinical isolate assessed as meropenem MIC at 32 ug/ml by CLSI based broth microdilution method (reference value: 16 ug/ml). Type of assay: functional. The settings on record: dose 32 µg/ml. (In general: Dilution methods test growth across graded concentrations, often in twofold steps.)

The test system of another assay is Escherichia coli. Description: Synergistic antimicrobial activity against blaNDM-1-producing multidrug-resistant Escherichia coli SI-004M clinical isolate assessed as meropenem MIC at 32 ug/ml by CLSI based microdilution method (reference value: 64 ug/ml). Type of assay: functional. As to conditions: dose 32 µg/ml.
Assay [16] has as its system Klebsiella pneumoniae. Description: Antimicrobial synergistic activity against blaVIM-4-producing multidrug-resistant Klebsiella pneumoniae VA416/02 clinical isolate assessed as meropenem MIC at 32 ug/ml by CLSI based broth microdilution method (reference value: 16 ug/ml). In kind it is functional. As to conditions: dose 32 µg/ml.

Usually inhibition stands for the relative decrease from the control value, in per cent. A word on the pKi: it is −log10 of the Ki, conventionally taken in molar units. One may read the MIC as the lowest concentration that inhibits growth of the organism.

pKi: −log10 of the molar value.

Metallo-beta-lactamase type 2, sequence (C7C422 whole entry): as above

For `O=C(O)Cc1ccccc1Cn1c(-c2ccccc2)n[nH]c1=S`, the inhibition in [1] is < 30%; in assay [2] it was < 30%; in assay [3], 50%; in assay [4] it was < 30%; in assay [5] it was < 30%; in assay [6], < 30%.
As to `S=c1[nH]nc(-c2ccccc2)n1CCc1c[nH]c2ccccc12`, the inhibition was < 50% in assay [7]; < 30% in assay [2]; 50% in assay [8]; < 30% in assay [5]; 50% in [9]; < 50% in assay [10]. In addition, the inhibition in assay [6] was 50%.
With `S=c1[nH]nc(-c2ccccc2)n1CCc1ccc(OCc2ccccc2)cc1`, the inhibition in [1] was < 30%; in assay [5], < 30%; in assay [9] it was < 50%; in [10], < 50%; in [6], 34%. Moreover, the pKi in assay [11] was 4.72; in [12], 5.28.
With `Oc1cccc(CCn2c(-c3cccc(-c4ccccc4)c3)n[nH]c2=S)c1O`, the pKi in [13] (read-out: Ki) is 4.65; at Beta-lactamase VIM-1, 6.15; in assay [14] it was 6.10; in assay [11] it was 5.74; in [12], 4.70. The values for the minimal inhibitory concentration (MIC) with Klebsiella pneumoniae [15], with Escherichia coli and with Klebsiella pneumoniae [16] were 16 µg/mL, 32 µg/mL and 4 µg/mL, respectively.
`Oc1ccc(CCn2c(-c3ccccc3)n[nH]c2=S)c(O)c1`: the pKi was 4.38 in assay [13] (read-out: Ki(app)), 5.29 at Beta-lactamase VIM-1, 5.39 in assay [14] and 4.57 in assay [12]. Besides, the inhibition in assay [3] is < 30%; in [8], < 50%. Also, the MIC in the assay with Klebsiella pneumoniae [15] worked out at 4 µg/mL; in the assay with Klebsiella pneumoniae [16], 2 µg/mL.
Regarding `O=C(O)c1ccc(Cn2c(-c3ccccc3)n[nH]c2=S)cc1`, the inhibition in [2] is < 30%; in assay [4] it was 45%; in assay [5], < 30%. Moreover, the pKi on Beta-lactamase VIM-1 is 5.44; in assay [14], 5.96; in assay [11] it was 5.57. The MIC in the assay on Klebsiella pneumoniae [15] was determined as 4 µg/mL; with Escherichia coli it was 64 µg/mL; in the assay on Klebsiella pneumoniae [16] it was 2 µg/mL.
`Oc1ccc(CCn2c(-c3ccccc3-c3ccccc3)n[nH]c2=S)c(O)c1`: the inhibition was < 50% in assay [7], < 30% in [2] and 35% in assay [3]. Besides, the pKi was 4.82 in [13] (read-out: Ki), 4.57 on Beta-lactamase VIM-1 and 4.22 in assay [14].
For the molecule `Cc1ccccc1-c1n[nH]c(=S)n1CCc1ccc(OCc2ccccc2)cc1`, the inhibition is < 50% in [7]; < 30% in [1]; < 30% in [2]; < 30% in assay [3]; < 50% in assay [8]; < 30% in assay [5]. Besides, the inhibition in [9] was < 50%; in assay [10], < 50%; in assay [6], 47%.
In the case of `O=C1OC(Cn2c(-c3ccc4ccccc4c3)n[nH]c2=S)c2ccccc21` (stereo not given), the pKi was 4.55 in assay [13] (read-out: Ki(app)), 5.20 at Beta-lactamase VIM-1, 5.09 in [14] and 5.01 in assay [12]. In addition, the inhibition in assay [3] is < 30%; in assay [8], < 50%.
For `S=c1[nH]nc(-c2ccccc2)n1[C@@H]1C[C@H]1c1ccccc1`, the results for the inhibition in [1], in assay [3] and in assay [9] were < 30%, 30% and < 50%, respectively. In addition, the pKi in assay [13] (read-out: Ki) is 4.81; at Beta-lactamase VIM-1, 5.51.
For the molecule `O=C(O)c1ccccc1/C=N/n1c(-c2cccc(-c3ccccc3)c2)n[nH]c1=S`, the pKi in assay [13] (read-out: Ki) is 5.38; in assay [14], 7.40; in assay [11], 6.70; in assay [12] it was 4.75.
With `S=c1[nH]nc(-c2ccccc2)n1CCCCc1ccccc1`, the inhibition in assay [2] is < 30%; in assay [4], 50%; in [5], 55%. Moreover, the pKi is 5.92 at Beta-lactamase VIM-1, 6.37 in [14] and 6.64 in assay [11]. Also, the MIC in the assay with Klebsiella pneumoniae [15] worked out at 2 µg/mL; in the assay on Escherichia coli it was 64 µg/mL; in the assay on Klebsiella pneumoniae [16], 4 µg/mL.
As for `COc1ccc(O)c(-c2n[nH]c(=S)n2[C@@H]2C[C@H]2c2ccccc2)c1`, the pKi was 5.02 in assay [13] (read-out: Ki), 5.66 on Beta-lactamase VIM-1, 5.60 in assay [14] and 5.34 in assay [12]. Also, the inhibition in [3] is 41%. For the same molecule, the results for the MIC in the assay on Klebsiella pneumoniae [15], in the assay with Escherichia coli and in the assay on Klebsiella pneumoniae [16] were 4 µg/mL, 32 µg/mL and 2 µg/mL, respectively.
As to `S=c1[nH]nc(Cc2ccccc2)n1Cc1ccccc1`, the inhibition in assay [1] was < 30%; in assay [2] it was 57%; in assay [3], < 30%; in [4], 40%; in [5], < 30%. Besides, the pKi on Beta-lactamase VIM-1 was 4.64.
For the molecule `COc1ccc(O)c(-c2n[nH]c(=S)n2Cc2ccccc2)c1`, the inhibition in assay [2] was < 30%; in [4] it was 40%; in [5] it was < 30%. The pKi is 6.23 at Beta-lactamase VIM-1, 5.74 in assay [14] and 5.40 in assay [11]. Further, the figures for the MIC with Klebsiella pneumoniae [15], in the assay on Escherichia coli and in the assay on Klebsiella pneumoniae [16] were 2 µg/mL, 32 µg/mL and 2 µg/mL, respectively.
Turning to `O=C1OC(Cn2c(-c3ccccc3-c3ccccc3)n[nH]c2=S)c2ccccc21` (stereo not given), the inhibition in assay [1] was 34%; in assay [2], 54%; in assay [3], < 30%; in assay [8], < 50%; in assay [5], < 30%; in assay [10] it was < 50%. For the same molecule, the inhibition in assay [6] was determined as 30%.
For the molecule `Oc1ccc(CCn2c(-c3ccccc3)n[nH]c2=S)cc1`, the pKi in assay [13] (read-out: Ki) is 4.92; at Beta-lactamase VIM-1 it was 5.68; in assay [14], 5.64; in assay [11], 5.21; in assay [12], 4.38. Moreover, the MIC in the assay with Klebsiella pneumoniae [15] is 4 µg/mL; in the assay on Escherichia coli, 64 µg/mL; with Klebsiella pneumoniae [16] it was 4 µg/mL.
As to `Oc1ccc(/C=N/n2c(-c3ccccc3-c3ccccc3)n[nH]c2=S)c(O)c1`, the pKi in [13] (read-out: Ki) is 5.19; in [14], 5.05; in assay [11], 5.35; in assay [12] it was 4.92.
Take `COc1ccc(O)c(-c2n[nH]c(=S)n2CCc2ccccc2)c1`: the pKi in [13] (read-out: Ki) is 5.17; at Beta-lactamase VIM-1 it was 5.72; in assay [14] it was 5.82; in assay [11], 5.41; in assay [12] it was 4.69. The minimum inhibitory concentration (MIC) in the assay on Klebsiella pneumoniae [15] was 4 µg/mL; in the assay on Escherichia coli, 64 µg/mL; in the assay on Klebsiella pneumoniae [16], 2 µg/mL.
For the molecule `S=c1[nH]nc(Cc2ccccc2)n1CCCc1ccccc1`, the inhibition in assay [1] is < 30%; in assay [2], 63%; in assay [3] it was < 30%; in assay [4] it was 32%; in [5], < 30%; in [6], 30%.

For the origin of these results see ChEMBL document CHEMBL5325390, “1,2,4-Triazole-3-thione analogues with an arylakyl group at position 4 as metallo-β-lactamase inhibitors” (Bioorg Med Chem, 2022).
